Measured values as given in ChEMBL document CHEMBL1156226, “Synthesis and structure-activity relationship studies of peptidomimetic PKB/Akt inhibitors: the significance of backbone interactions” (Bioorg Med Chem, 2010).
Square brackets hold non-standard residues; d marks the D form. Peptide text beside a SMILES is read from it. Gly(N-4-hydroxybenzyl) = O=C(O)CNCc1ccc(O)cc1; Gly(N-(CH2)3-guanidino) = N=C(N)NCCCNCC(=O)O; hLeu = CC(C)CC[C@H](N)C(=O)O; NMeNva = CCC[C@H](NC)C(=O)O; Nva = CCC[C@H](N)C(=O)O; Dap = NC[C@H](N)C(=O)O; NPrGly = CCCNCC(=O)O

What was measured:
[1] = biological target: T1, RAC-alpha serine/threonine-protein kinase (Homo sapiens, UniProt P31749); assay: Inhibition of PKB at 20 uM by radioactive kinase assay relative to control
T1 sequence (P31749 whole entry): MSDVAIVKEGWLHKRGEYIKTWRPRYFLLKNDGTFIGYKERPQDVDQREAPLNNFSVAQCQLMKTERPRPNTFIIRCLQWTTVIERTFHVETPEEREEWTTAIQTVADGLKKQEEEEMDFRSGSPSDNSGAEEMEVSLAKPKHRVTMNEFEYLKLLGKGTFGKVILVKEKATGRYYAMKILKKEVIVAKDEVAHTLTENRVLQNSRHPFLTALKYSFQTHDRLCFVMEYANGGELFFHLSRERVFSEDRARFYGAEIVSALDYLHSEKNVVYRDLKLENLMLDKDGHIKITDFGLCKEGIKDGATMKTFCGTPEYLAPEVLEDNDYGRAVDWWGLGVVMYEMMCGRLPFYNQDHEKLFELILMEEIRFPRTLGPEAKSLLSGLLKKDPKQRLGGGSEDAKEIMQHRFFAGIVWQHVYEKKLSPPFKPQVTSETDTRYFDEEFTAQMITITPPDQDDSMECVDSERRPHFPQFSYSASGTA
Procedure, shortened: (§1)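 PKB/Akt enzyme HisAPHPKBEEEFlag, partly purified in one step on Ni-NTA agarose. The radioactive kinase reaction contains 50 mM Hepes pH 7.4, 0.1 mM EGTA, 0.1% 2-mercaptoethanol, 10 mM magnesium acetate, 3 uM RPRTSSF peptide substrate, 10 uM [γ32P]ATP and 0.005 units enzyme. Inhibition is given as percent reduction of activity against a no-inhibitor control. IC50 values, with 95% confidence ranges, come from curve fitting.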

[2] = biological target: T1, RAC-alpha serine/threonine-protein kinase; assay: Inhibition of PKB at 100 uM by radioactive kinase assay relative to control; procedure, shortened: as §1
[3] = biological target: T1, RAC-alpha serine/threonine-protein kinase; assay: Inhibition of PKB at 5 uM by radioactive kinase assay relative to control; procedure, shortened: as §1

inhibition [1] [%] | inhibition [2] [%] | inhibition [3] [%] | Compound
48 | – | – | CCC[C@H](NC(=O)[C@H](CCCNC(=N)N)NC(=O)[C@@H]1CCCN1C(=O)[C@H](CCCNC(=N)N)NC(=O)[C@H](N)CCCCN)C(=O)N[C@@H](Cc1ccc(O)cc1)C(=O)N[C@@H](CN)C(=O)N[C@@H](CCC(C)C)C(=O)O
– | 0 | – | CCCN(CC(=O)N[C@@H](Cc1ccc(O)cc1)C(=O)N[C@@H](CN)C(=O)N[C@@H](CCC(C)C)C(N)=O)C(=O)[C@H](CCCNC(=N)N)NC(=O)[C@@H]1CCCN1C(=O)[C@H](CCCNC(=N)N)NC(C)=O (Ac-RPR[NPrGly]Y[Dap][hLeu]-NH2)
– | 49 | – | CCC[C@H](NC(=O)[C@H](CCCNC(=N)N)NC(=O)[C@@H]1CCCN1C(=O)[C@H](CCCNC(=N)N)NC(C)=O)C(=O)N(CC(=O)N[C@@H](CN)C(=O)N[C@@H](CCC(C)C)C(N)=O)Cc1ccc(O)cc1 (Ac-RPR[Nva][Gly(N-4-hydroxybenzyl)][Dap][hLeu]-NH2)
– | 28 | – | CCC[C@H](NC(=O)[C@H](CCCNC(=N)N)NC(=O)[C@@H]1CCCN1C(=O)[C@H](CCCNC(=N)N)NC(C)=O)C(=O)N(CC(=O)N[C@@H](CN)C(=O)N[C@@H](CCC(C)C)C(=O)O)Cc1ccc(O)cc1 (Ac-RPR[Nva][Gly(N-4-hydroxybenzyl)][Dap][hLeu]-OH)
– | 62 | – | CCC[C@@H](C(=O)N[C@@H](Cc1ccc(O)cc1)C(=O)N[C@@H](CN)C(=O)N[C@@H](CCC(C)C)C(N)=O)N(C)C(=O)[C@H](CCCNC(=N)N)NC(=O)[C@@H]1CCCN1C(=O)[C@@H](N)CCCNC(=N)N (H-RPR[NMeNva]Y[Dap][hLeu]-NH2)
– | 16 | – | CCCN(CC(=O)N[C@@H](Cc1ccc(O)cc1)C(=O)N[C@@H](CN)C(=O)N[C@@H](CCC(C)C)C(N)=O)C(=O)[C@H](CCCNC(=N)N)NC(=O)[C@@H]1CCCN1C(=O)[C@@H](N)CCCNC(=N)N (H-RPR[NPrGly]Y[Dap][hLeu]-NH2)
– | 85 | 23 | CCC[C@H](NC(=O)[C@H](CCCNC(=N)N)NC(=O)[C@@H]1CCCN1C(=O)[C@@H](N)CCCNC(=N)N)C(=O)N(CC(=O)N[C@@H](CN)C(=O)N[C@@H](CCC(C)C)C(N)=O)Cc1ccc(O)cc1 (H-RPR[Nva][Gly(N-4-hydroxybenzyl)][Dap][hLeu]-NH2)
– | 30 | – | CCC[C@H](NC(=O)CN(CCCNC(=N)N)C(=O)[C@@H]1CCCN1C(=O)[C@@H](N)CCCNC(=N)N)C(=O)N[C@@H](Cc1ccc(O)cc1)C(=O)N[C@@H](CN)C(=O)N[C@@H](CCC(C)C)C(N)=O (H-RP[Gly(N-(CH2)3-guanidino)][Nva]Y[Dap][hLeu]-NH2)
– | 95 | 32 | CCC[C@H](NC(=O)[C@H](CCCNC(=N)N)NC(=O)[C@@H]1CCCN1C(=O)CNCCCNC(=N)N)C(=O)N[C@@H](Cc1ccc(O)cc1)C(=O)N[C@@H](CN)C(=O)N[C@@H](CCC(C)C)C(N)=O (H-[Gly(N-(CH2)3-guanidino)]PR[Nva]Y[Dap][hLeu]-NH2)
– | 0 | – | CCC[C@H](NC(=O)[C@H](CCCNC(=N)N)NC(=O)[C@@H]1CCCN1C(=O)[C@@H](N)CCCNC(=N)N)C(=O)N[C@@H](Cc1ccc(O)cc1)C(=O)N(C)[C@@H](CN)C(=O)N[C@@H](CCC(C)C)C(=O)O (HELM PEPTIDE1{R.P.R.[Nva].Y.[CN([C@@H](CN)C(=O)[*:2])[*:1]].[CC(C)CC[C@H](N[*:1])C(=O)O]}$$$$V2.0)
– | 75 | – | CCC[C@H](NC(=O)[C@H](CCCNC(=N)N)NC(=O)[C@@H]1CCCN1C(=O)[C@@H](N)CCCNC(=N)N)C(=O)N[C@@H](Cc1ccc(O)cc1)C(=O)N(C)[C@@H](CN)C(=O)N[C@@H](CCC(C)C)C(N)=O (HELM PEPTIDE1{R.P.R.[Nva].Y.[CN([C@@H](CN)C(=O)[*:2])[*:1]].[CC(C)CC[C@H](N[*:1])C(=O)[*:2]].[am]}$$$$V2.0)
– | 86 | 5 | CCC[C@H](NC(=O)[C@H](CCCNC(=N)N)NC(=O)[C@@H]1CCCN1C(=O)[C@@H](N)CCCNC(=N)N)C(=O)N[C@@H](Cc1ccc(O)cc1)C(=O)N[C@@H](CN)C(=O)N(C)[C@@H](CCC(C)C)C(N)=O (HELM PEPTIDE1{R.P.R.[Nva].Y.[NC[C@H](N[*:1])C(=O)[*:2]].[CC(C)CC[C@@H](C(=O)[*:2])N(C)[*:1]].[am]}$$$$V2.0)
– | 95 | 51 | CCC[C@H](NC(=O)[C@H](CCCNC(=N)N)NC(=O)[C@@H]1CCCN1C(=O)[C@@H](N)CCCNC(=N)N)C(=O)N[C@@H](Cc1ccc(O)cc1)C(=O)N[C@@H](CN)C(=O)N[C@@H](CCC(C)C)C(=O)O (HELM PEPTIDE1{R.P.R.[Nva].Y.[NC[C@H](N[*:1])C(=O)[*:2]].[CC(C)CC[C@H](N[*:1])C(=O)O]}$$$$V2.0)
– | 39 | – | CCC[C@H](NC(=O)[C@H](CCCNC(=N)N)NC(=O)[C@@H]1CCCN1C(=O)[C@@H](N)CCCNC(=N)N)C(=O)N[C@@H](Cc1ccc(O)cc1)C(=O)N[C@@H](CN)C(=O)N(CC(N)=O)CC(C)CC (stereo partly drawn) (HELM PEPTIDE1{R.P.R.[Nva].Y.[NC[C@H](N[*:1])C(=O)[*:2]].[CCC(C)CN(CC(=O)[*:2])[*:1]].[am]}$$$$V2.0)
– | 88 | 13 | CCC[C@H](NC(=O)[C@H](CCCNC(=N)N)NC(=O)[C@@H]1CCCN1C(=O)[C@@H](N)CCCNC(=N)N)C(=O)N(C)[C@@H](Cc1ccc(O)cc1)C(=O)N[C@@H](CN)C(=O)N[C@@H](CCC(C)C)C(N)=O (HELM PEPTIDE1{R.P.R.[Nva].[meY].[NC[C@H](N[*:1])C(=O)[*:2]].[CC(C)CC[C@H](N[*:1])C(=O)[*:2]].[am]}$$$$V2.0)
– | 42 | – | CCC[C@H](NC(=O)[C@H](CCCNC(=N)N)N(C)C(=O)[C@@H]1CCCN1C(=O)[C@@H](N)CCCNC(=N)N)C(=O)N[C@@H](Cc1ccc(O)cc1)C(=O)N[C@@H](CN)C(=O)N[C@@H](CCC(C)C)C(=O)O (HELM PEPTIDE1{R.P.[meR].[Nva].Y.[NC[C@H](N[*:1])C(=O)[*:2]].[CC(C)CC[C@H](N[*:1])C(=O)O]}$$$$V2.0)
– | 92 | 39 | CCC[C@H](NC(=O)[C@H](CCCNC(=N)N)N(C)C(=O)[C@@H]1CCCN1C(=O)[C@@H](N)CCCNC(=N)N)C(=O)N[C@@H](Cc1ccc(O)cc1)C(=O)N[C@@H](CN)C(=O)N[C@@H](CCC(C)C)C(N)=O (HELM PEPTIDE1{R.P.[meR].[Nva].Y.[NC[C@H](N[*:1])C(=O)[*:2]].[CC(C)CC[C@H](N[*:1])C(=O)[*:2]].[am]}$$$$V2.0)
– | 1 | – | CCC[C@H](NC(=O)[C@H](CCCNC(=N)N)NC(=O)[C@@H]1CCCN1C(=O)[C@H](CCCNC(=N)N)NC(C)=O)C(=O)N[C@@H](Cc1ccc(O)cc1)C(=O)N(C)[C@@H](CN)C(=O)N[C@@H](CCC(C)C)C(=O)O (HELM PEPTIDE1{[ac].R.P.R.[Nva].Y.[CN([C@@H](CN)C(=O)[*:2])[*:1]].[CC(C)CC[C@H](N[*:1])C(=O)O]}$$$$V2.0)
– | 33 | – | CCC[C@H](NC(=O)[C@H](CCCNC(=N)N)NC(=O)[C@@H]1CCCN1C(=O)[C@H](CCCNC(=N)N)NC(C)=O)C(=O)N[C@@H](Cc1ccc(O)cc1)C(=O)N(C)[C@@H](CN)C(=O)N[C@@H](CCC(C)C)C(N)=O (HELM PEPTIDE1{[ac].R.P.R.[Nva].Y.[CN([C@@H](CN)C(=O)[*:2])[*:1]].[CC(C)CC[C@H](N[*:1])C(=O)[*:2]].[am]}$$$$V2.0)
– | 1 | – | CCC[C@H](NC(=O)[C@H](CCCNC(=N)N)NC(=O)[C@@H]1CCCN1C(=O)[C@H](CCCNC(=N)N)NC(C)=O)C(=O)N[C@@H](Cc1ccc(O)cc1)C(=O)N[C@@H](CN)C(=O)N(C)[C@@H](CCC(C)C)C(=O)O (HELM PEPTIDE1{[ac].R.P.R.[Nva].Y.[NC[C@H](N[*:1])C(=O)[*:2]].[CC(C)CC[C@@H](C(=O)O)N(C)[*:1]]}$$$$V2.0)
– | 29 | – | CCC[C@H](NC(=O)[C@H](CCCNC(=N)N)NC(=O)[C@@H]1CCCN1C(=O)[C@H](CCCNC(=N)N)NC(C)=O)C(=O)N[C@@H](Cc1ccc(O)cc1)C(=O)N[C@@H](CN)C(=O)N(C)[C@@H](CCC(C)C)C(N)=O (HELM PEPTIDE1{[ac].R.P.R.[Nva].Y.[NC[C@H](N[*:1])C(=O)[*:2]].[CC(C)CC[C@@H](C(=O)[*:2])N(C)[*:1]].[am]}$$$$V2.0)
– | 66 | – | CCC[C@H](NC(=O)[C@H](CCCNC(=N)N)NC(=O)[C@@H]1CCCN1C(=O)[C@H](CCCNC(=N)N)NC(C)=O)C(=O)N[C@@H](Cc1ccc(O)cc1)C(=O)N[C@@H](CN)C(=O)N[C@@H](CCC(C)C)C(=O)O (HELM PEPTIDE1{[ac].R.P.R.[Nva].Y.[NC[C@H](N[*:1])C(=O)[*:2]].[CC(C)CC[C@H](N[*:1])C(=O)O]}$$$$V2.0)
– | 92 | 45 | CCC[C@H](NC(=O)[C@H](CCCNC(=N)N)NC(=O)[C@@H]1CCCN1C(=O)[C@H](CCCNC(=N)N)NC(C)=O)C(=O)N[C@@H](Cc1ccc(O)cc1)C(=O)N[C@@H](CN)C(=O)N[C@@H](CCC(C)C)C(N)=O (HELM PEPTIDE1{[ac].R.P.R.[Nva].Y.[NC[C@H](N[*:1])C(=O)[*:2]].[CC(C)CC[C@H](N[*:1])C(=O)[*:2]].[am]}$$$$V2.0)
– | 4 | – | CCC[C@H](NC(=O)[C@H](CCCNC(=N)N)NC(=O)[C@@H]1CCCN1C(=O)[C@H](CCCNC(=N)N)NC(C)=O)C(=O)N[C@@H](Cc1ccc(O)cc1)C(=O)N[C@@H](CN)C(=O)N(CC(=O)O)CC(C)CC (stereo partly drawn) (HELM PEPTIDE1{[ac].R.P.R.[Nva].Y.[NC[C@H](N[*:1])C(=O)[*:2]].[CCC(C)CN(CC(=O)O)[*:1]]}$$$$V2.0)
– | 1 | – | CCC[C@H](NC(=O)[C@H](CCCNC(=N)N)NC(=O)[C@@H]1CCCN1C(=O)[C@H](CCCNC(=N)N)NC(C)=O)C(=O)N[C@@H](Cc1ccc(O)cc1)C(=O)N[C@@H](CN)C(=O)N(CC(N)=O)CC(C)CC (stereo partly drawn) (HELM PEPTIDE1{[ac].R.P.R.[Nva].Y.[NC[C@H](N[*:1])C(=O)[*:2]].[CCC(C)CN(CC(=O)[*:2])[*:1]].[am]}$$$$V2.0)
– | 40 | – | CCC[C@H](NC(=O)[C@H](CCCNC(=N)N)NC(=O)[C@@H]1CCCN1C(=O)[C@H](CCCNC(=N)N)NC(C)=O)C(=O)N(C)[C@@H](Cc1ccc(O)cc1)C(=O)N[C@@H](CN)C(=O)N[C@@H](CCC(C)C)C(N)=O (HELM PEPTIDE1{[ac].R.P.R.[Nva].[meY].[NC[C@H](N[*:1])C(=O)[*:2]].[CC(C)CC[C@H](N[*:1])C(=O)[*:2]].[am]}$$$$V2.0)
